Where “and” joins values, the source holds several entries; their conditions need not be identical. Equal values may be shown once. Entries after “also recorded” stand apart in the source; their conditions may differ.
Key:
OXE receptor [1] = target: T1, OXE receptor (Homo sapiens, UniProt Q8TDS5); test: 5-oxo-ETE-induced calcium mobilization in indo-1-loaded neutrophils; type: cell-based; settings: for Effect on 5-oxo-ETE-induced calcium mobilization: compound 10 μM
OXE receptor [2] = settings: cited from earlier work
OXE receptor [3] = target: T1, OXE receptor; settings: cited from earlier work
eosinophils = test: 5-oxo-ETE-induced actin polymerization in eosinophils; type: cell-based, human; settings: 5-oxo-ETE 10 nM
neutrophils = test: 5-oxo-ETE-induced actin polymerization in neutrophils; type: cell-based, human; settings: 5-oxo-ETE 10 nM
In short: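 Unfractionated leukocytes came from healthy-donor blood by dextran sedimentation and hypotonic lysis. They were labelled with APC anti-CD49d (30 min, ice) and held at 5.5 × 10^6 cells/ml in PBS with Ca++ 1.8 mM and Mg++ 1 mM. Cells were preincubated 5 min at 37 °C with DMSO vehicle or test compound, then given 5-oxo-ETE (10 nM final) for 20 s. They were fixed in formaldehyde (8.5% final), permeabilised with lysophosphatidylcholine and stained overnight at 4 °C with NBD-phallacidin (0.3 μM final). F-actin was read by flow cytometry.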

OXE receptor [4] = target: T1, OXE receptor; settings: concentration of 30 μM; cited from earlier work
IL-8 = test: Selectivity: calcium mobilization in neutrophils in response to IL-8; type: cell-based, human; settings: compound 10 μM; IL-8 10 nM
In short: (§1)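 Neutrophils were prepared by dextran sedimentation, Ficoll and hypotonic lysis, loaded with indo-1 AM, and placed in a stirred cuvette at 37 °C in PBS with Ca++ 1.8 mM and Mg++ 1 mM. Fluorescence was read at excitation 331 nm and emission 410 nm. Vehicle or test compound was added at baseline, 5-oxo-ETE (10 nM final) 2 min later, and the second agonist 2 min after that. Digitonin (0.1% final) followed 1 min later for maximal signal.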

fMLP = test: Selectivity: calcium mobilization in neutrophils in response to fMLP; type: cell-based, human; settings: compound 10 μM; fMLP 100 nM
In short: as §1

LTB4 = test: Selectivity: calcium mobilization in neutrophils in response to LTB4; type: cell-based, human; settings: compound 10 μM; LTB4 10 nM
In short: as §1

[5] = Metabolism by rat liver homogenates in medium favoring β-oxidation; type: in vitro ADME; settings: medium containing ATP, CoA, L-carnitine and NAD+
PAF = test: Selectivity: calcium mobilization in neutrophils in response to PAF; type: cell-based, human; settings: compound 10 μM; PAF 10 nM
In short: as §1

[6] = Preliminary pharmacokinetic experiments in rats, oral administration; type: in vivo, rat; settings: unpublished data
[7] = Metabolism by rat liver homogenates in the presence of NADPH; type: in vitro ADME; settings: 20 μM, NADPH 1 mM, 60 min, 37 °C
In short: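 Liver from male Sprague-Dawley rats was homogenised in ice-cold 0.25 M sucrose and spun at 600 × g for 10 min; the supernatant served as homogenate. It was incubated with test compound (20 μM) in phosphate buffer (pH 7.4, 50 mM final) with NADPH (1 mM final) for 60 min at 37 °C. Reactions were stopped with ice-cold MeOH. Products were analysed by reversed-phase C18 HPLC (22–42% acetonitrile gradient, 0.02% acetic acid) with photodiode-array UV detection.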

[8] = calcium mobilization, 5-oxo-ETE 10 nM

T1 sequence (Q8TDS5 whole entry): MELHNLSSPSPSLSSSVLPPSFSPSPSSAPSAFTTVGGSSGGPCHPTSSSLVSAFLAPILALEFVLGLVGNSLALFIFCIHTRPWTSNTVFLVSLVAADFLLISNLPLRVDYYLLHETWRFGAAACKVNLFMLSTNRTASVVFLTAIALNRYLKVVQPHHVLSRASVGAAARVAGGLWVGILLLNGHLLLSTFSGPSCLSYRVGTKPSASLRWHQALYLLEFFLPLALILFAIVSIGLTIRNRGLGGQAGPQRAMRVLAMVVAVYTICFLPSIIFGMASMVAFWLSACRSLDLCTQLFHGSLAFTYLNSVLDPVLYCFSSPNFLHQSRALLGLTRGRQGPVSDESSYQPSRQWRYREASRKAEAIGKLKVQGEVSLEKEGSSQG

CCCCCCc1c(C)c2ccccc2n1C(=O)CC(C)CC(=O)O (stereo not drawn) [compound 47, 5-(2-hexyl-3-methyl-1-H-indol-1-yl)-3-methyl-5-oxo-pentanoic acid]
Antagonist potency compared with 27 (OXE receptor [1]; [8]): relatively little effect

CCCCCCc1cc2ccccc2n1C(=O)CC1(CC(=O)O)CC1 [compound 25, 2-(1-(2-(2-hexyl-1H-indol-1-yl)-2-oxoethyl)cyclopropyl)acetic acid]
Antagonist potency compared with 10 (OXE receptor [1]; [8]): relatively little effect

CCCCCCc1cc2ccccc2n1C(=O)CC(C)(C)CC(=O)O [compound 17, 5-(2-hexyl-1H-indol-1-yl)-3,3-dimethyl-5-oxopentanoic acid]
Reduction in antagonist potency relative to 10 (OXE receptor [1]; [8]): about 10 fold

CCCCCCCCC/C=C\c1cc2ccccc2n1C(=O)CCCC(=O)O [compound 15, (Z)-5-oxo-5-(2-(undec-1-en-1-yl)-1H-indol-1-yl)pentanoic acid]
Antagonist potency compared with 13 (OXE receptor [1]; [8]): little effect

CCCCCC(=O)/C=C/C=C\C/C=C\C/C=C\CCCC(=O)O [15-oxo-ETE]
Activation of the OXE receptor (OXE receptor [2]): do not activate the OXE receptor

CCCCCCc1cc2cc(Br)ccc2n1C(=O)CC(C)CC(=O)O (stereo not drawn) [compound 42, 5-(5-bromo-2-hexyl-1-H-indol-1-yl)-3-methyl-5-oxo-pentanoic acid]
Antagonist potency compared with 27 (OXE receptor [1]; [8]): reduced potency by several fold

CCCCCCc1c(C(=O)CCCC(=O)O)c2cc(Cl)ccc2n1C [compound 51, 5-(5-chloro-2-hexyl-1-methyl-1-H-indol-3-yl)-5-oxo-pentanoic acid]
Antagonist potency compared with 27 (OXE receptor [1]; [8]): less potent than 27 | Increase in antagonist potency relative to 50 (OXE receptor [1]; [8]): about 10 times

CCCCC/C=C\C[C@H](O)/C=C/C=C\C=C\C(=O)CCCC(=O)O [5-oxo-12-HETE, 5-oxo-12S-hydroxy-6E,8Z,10E,14Z-eicosatetraenoic acid]
Agonist activity (calcium mobilization by the compound itself) (OXE receptor [3]): Neither compound mobilized intracellular calcium; also recorded: not itself affecting intracellular calcium levels

CSc1nc2ccc3nc(NC(=O)C(c4ccccc4)c4ccccc4)sc3c2s1 [Gue1654, 7-(methylthio)-2-[(2,2-diphenylacetyl)amino]benzo[1,2-d:4,3-d′]bisthiazole]
Times less potent than 53 and 34 in blocking actin polymerization in eosinophils (eosinophils): about 10 times | Times less potent than 53 and 34 in blocking actin polymerization in neutrophils (neutrophils): about 10 times

CCCCCCc1[nH]c2ccccc2c1C(=O)CCCC(=O)O [compound 48, 5-(2-Hexyl-1H-indol-3-yl)-5-oxo-pentanoic acid]
Effect on 5-oxo-ETE-induced calcium mobilization (OXE receptor [1]; 5-oxo-ETE 10 nM): modest antagonist effect

O=C(O)CCCC(=O)n1ccc2ccccc21 [1(5-oxovalerate)indole]
Antagonist activity (OXE receptor [4]): no detectable activity

CCCCCc1cc2ccccc2n1C(=O)CCCC(=O)O [compound 9]
Antagonist potency compared with 10 (OXE receptor [1]; [8]): small decrease in potency

CCCCCCc1c(C(=O)CC(C)CC(=O)O)c2cc(Br)ccc2n1C (stereo not drawn) [compound 54, 5-(5-bromo-2-hexyl-1-methyl-1-H-indol-3-yl)-3-methyl-5-oxo-pentanoic acid]
Antagonist potency compared with 53 (OXE receptor [1]; [8]): equipotent

CCCCCCc1cc2cc(Cl)ccc2n1C(=O)CC(C)CC(=O)O (stereo not drawn) [compound 41, 5-(5-chloro-2-hexyl-1-H-indol-1-yl)-3-methyl-5-oxo-pentanoic acid]
Antagonist potency compared with 27 (OXE receptor [1]; [8]): relatively little effect

CCCCCCc1cc2ccc(Cl)cc2n1C(=O)CC(C)CC(=O)O (racemic) [compound 34, 5-(6-Chloro-2-hexyl-indol-1-yl)-3-methyl-5-oxo-pentanoic acid]
Effect on 5-oxo-ETE-induced calcium mobilization (OXE receptor [1]; 5-oxo-ETE 10 nM): completely blocked | Effect on calcium response to IL-8 (IL-8): no effect | Effect on calcium response to fMLP (fMLP): no effect | Effect on calcium response to LTB4 (LTB4): no effect | Metabolism under conditions favoring β-oxidation [5]: Negligible metabolism; also recorded: no evidence for the metabolism | Effect on calcium response to PAF (PAF): no effect | Appearance in the blood [6]: appear rapidly in the blood | Converted to a more polar product [7]: about 12% | Extent of metabolism [7]: metabolized to a small extent

CCCC/C=C/c1cc2ccccc2n1C(=O)CCCC(=O)O [compound 14, 5-(2-Hex-1-enyl-indol-1-yl)-5-oxo-pentanoic acid]
Antagonist potency compared with 10 (OXE receptor [1]; [8]): reduced potency

CCCCCCc1cc2ccc(Br)cc2n1C(=O)CC(C)CC(=O)O (stereo not drawn) [compound 35, 5-(6-bromo-2-hexyl-1-H-indol-1-yl)-3-methyl-5-oxo-pentanoic acid]
Increase in antagonist potency relative to 27 (OXE receptor [1]; [8]): approximately 3 fold

CCCCCCCCCCCc1cc2ccccc2n1C(=O)CCCC(=O)O [compound 13]
Antagonist potency compared with 10 (OXE receptor [1]; [8]): slightly increased potency

CCCCCCc1cc2ccccc2n1C(=O)CCCC(=O)O [compound 10]
Effect on 5-oxo-ETE-induced calcium mobilization (OXE receptor [1]; 5-oxo-ETE 10 nM): completely abolished

CCCCCCc1c(C(=O)CCCC(=O)O)c2ccccc2n1C [compound 50, 5-(2-hexyl-1-methyl-1-H-indol-3-yl)-5-oxo-pentanoic acid]
Antagonist potency compared with 48 (OXE receptor [1]; [8]): slightly increased potency

CCCCCCCc1cc2ccccc2n1C(=O)CCCC(=O)O [compound 11]
Antagonist potency compared with 10 (OXE receptor [1]; [8]): slightly increased potency

CCCCCCc1c(C(=O)CC(C)CC(=O)O)c2cc(Cl)ccc2n1C (racemic) [compound 53, 5-(5-Chloro-2-hexyl-1-methyl-1H-indol-3-yl)-3-methyl-5-oxo-pentanoic acid]
IC50 (OXE receptor [1]; IC50, inhibition of 5-oxo-ETE-induced calcium mobilization in neutrophils, 5-oxo-ETE 10 nM added 2 min after antagonist): 28 nM and ~30 nM | Further increase in antagonist potency relative to 51 and 52 (OXE receptor [1]; [8]): over 10 fold | Effect on 5-oxo-ETE-induced calcium mobilization (OXE receptor [1]; 5-oxo-ETE 10 nM): completely blocked | Effect on calcium response to IL-8 (IL-8): no effect | Effect on calcium response to fMLP (fMLP): no effect | Effect on calcium response to LTB4 (LTB4): no effect | Metabolism under conditions favoring β-oxidation [5]: Negligible metabolism; also recorded: no evidence for the metabolism | Effect on calcium response to PAF (PAF): no effect | Appearance in the blood [6]: appear rapidly in the blood | Extent of metabolism [7]: metabolized to an even lesser extent

O=C(O)CCCC(=O)/C=C/C=C\C/C=C\C/C=C\CCCCCO [5-oxo-20-hydroxy-ETE]
Times less potent than 5-oxo-ETE (OXE receptor [2]): 100 times

CCCCCCCCc1cc2ccccc2n1C(=O)CCCC(=O)O [compound 12]
Antagonist potency compared with 10 (OXE receptor [1]; [8]): slightly increased potency

CCCCCCc1c(C(=O)CC(C)CC(=O)O)c2ccc(Cl)cc2n1C (stereo not drawn) [compound 56, 5-(6-chloro-2-hexyl-1-methyl-1-H-indol-3-yl)-3-methyl-5-oxo-pentanoic acid]
Increase in antagonist potency relative to 52 (OXE receptor [1]; [8]): about 4 fold

CCCCCCc1cc2ccccc2n1C(=O)CC(C)CC(=O)O (stereo not drawn) [compound 27, 5-(2-hexyl-1H-indol-1-yl)-3-methyl-5-oxopentanoic acid]
Increase in antagonist potency relative to 10 (OXE receptor [1]; [8]): over 10 times

CCCCCCc1cc2ccccc2n1C(=O)CCC(=O)O [compound 29, 4-(2-Hexyl-indol-1-yl)-4-oxo-butyric acid]
Antagonist potency compared with 10 (OXE receptor [1]; [8]): nearly eliminated antagonist activity

CCCCc1cc2ccccc2n1C(=O)CCCC(=O)O [compound 8]
Reduction in antagonist potency relative to 10 (OXE receptor [1]; [8]): over 10 fold

CCCCCCc1cc2ccc(OC)cc2n1C(=O)CC(C)CC(=O)O (stereo not drawn) [compound 36, 5-(2-hexyl-6-methoxy-1-H-indol-1-yl)-3-methyl-5-oxo-pentanoic acid]
Antagonist potency compared with 27 (OXE receptor [1]; [8]): reduced potency by several fold

CCCCC/C=C\C/C=C\C/C=C\C=C\[C@@H](O)CCCC(=O)O [5-HETE, 5S-hydroxy-6E,8Z,11Z,14Z-eicosatetraenoic acid]
Times less potent than 5-oxo-ETE (OXE receptor [2]): 100 times

CCCCC/C=C\CC(=O)/C=C/C=C\C/C=C\CCCC(=O)O [12-oxo-ETE]
Activation of the OXE receptor (OXE receptor [2]): do not activate the OXE receptor

CCCCC/C=C\C[C@H](O)/C=C/C=C/C=C/C(=O)CCCC(=O)O [8-trans-5-oxo-12-HETE]
Agonist activity (calcium mobilization by the compound itself) (OXE receptor [3]): Neither compound mobilized intracellular calcium
